LYPLA1 counter – LYPLA1 inhibitors, primary screen, counter-screen for PME1 inhibitor project, biochemical, fluorescence polarization, FP-Rh probe ABPP; 320,000 compounds, 0.16% hits; AID 2174, 2009; Acyl-protein thioesterase 1 (Homo sapiens), O75608; inhibition, % at 5.9 µM; recombinant LYPLA1;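 active = inhibition above the mean of all tested compounds plus 3 SD, set per campaign, cut at about 14% in these data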;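 also: inhibitors block serine hydrolase probe labeling of LYPLA1 so polarization falls; 0% = enzyme with DMSO and 100% = wells lacking LYPLA1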
Target sequence (O75608 whole entry, looked up): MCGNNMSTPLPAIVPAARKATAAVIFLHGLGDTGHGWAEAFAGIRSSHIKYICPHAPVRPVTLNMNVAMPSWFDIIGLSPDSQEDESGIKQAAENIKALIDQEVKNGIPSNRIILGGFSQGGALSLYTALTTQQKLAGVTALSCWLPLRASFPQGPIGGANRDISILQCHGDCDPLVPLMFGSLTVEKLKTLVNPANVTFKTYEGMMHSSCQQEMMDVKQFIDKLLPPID
RBBP9 inhibitor – human RBBP9 inhibitors, primary screen, biochemical, fluorescence polarization, FP-Rh probe, HTS | recombinant RBBP9 | 220,000 compounds, 0.2% hits | AID 1515, 2009 | Serine hydrolase RBBP9 (Homo sapiens), O75884 | inhibition, % at 7.94 µM;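 active = inhibition above the campaign mean of all tested compounds plus 3 SD, cut at about 14% in these data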;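 also: plate controls were DMSO wells with RBBP9 for no effect and wells lacking RBBP9 protein for full effect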
Target sequence (O75884 whole entry, looked up): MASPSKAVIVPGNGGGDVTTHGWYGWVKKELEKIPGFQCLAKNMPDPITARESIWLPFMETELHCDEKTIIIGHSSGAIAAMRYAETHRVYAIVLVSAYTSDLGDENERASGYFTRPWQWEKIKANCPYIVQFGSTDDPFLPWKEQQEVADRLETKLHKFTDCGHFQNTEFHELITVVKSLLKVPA
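Material: RBBP9 protein. Amount: RBBP9 at 2.5 µM in dispensed solution, before mixing. Schedule: 30 min then 45 min, 25 °C. Medium: Tris buffer pH 8.0, NaCl, Pluronic. Measured by: fluorescence polarization. Measure: percent inhibition from mP, scaled between DMSO and no-protein wells. Replication: one well per compound.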
Fam108B counter – mouse Fam108B serine hydrolase inhibitors, primary screen, counter-screen for RBBP9 inhibitor project, biochemical, fluorescence polarization; 300,000 compounds, 0.33% hits; recombinant Fam108B, FP-Rh probe fluorescence polarization; AID 1947, 2009; inhibition, % at 9.51 µM;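 active = inhibition above the screen mean inhibition plus 3 SD, computed separately per campaign, cut at about 18% in these data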;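 also: inhibitors lower polarization as less probe binds the enzyme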
LYPLA2 inh – LYPLA2 inhibitors, primary screen, counter-screen for PME1 inhibitor project, biochemical, fluorescence polarization, FP-Rh probe ABPP; recombinant LYPLA2; inhibition, % at 5.9 µM; 320,000 compounds, 0.38% hits;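 active = inhibition above the screen-wide mean plus 3 SD, limit set per campaign, cut at about 26% in these data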;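 also: 0% = LYPLA2 with DMSO and 100% = wells lacking LYPLA2 enzyme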
Target sequence (O95372 whole entry, looked up): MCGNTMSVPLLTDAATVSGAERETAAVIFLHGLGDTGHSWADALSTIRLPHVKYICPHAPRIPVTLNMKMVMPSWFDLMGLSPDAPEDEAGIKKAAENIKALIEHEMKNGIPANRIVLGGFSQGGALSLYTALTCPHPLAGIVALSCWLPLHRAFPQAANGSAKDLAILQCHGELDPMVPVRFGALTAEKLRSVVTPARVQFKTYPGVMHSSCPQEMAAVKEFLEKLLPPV
PME-1 primary – PME-1 inhibitors via competitive probe labeling, primary screen, biochemical, fluorescence polarization, FP-Rh probe, HTS. Protein phosphatase methylesterase 1 (Homo sapiens), Q9Y570. recombinant PME-1. inhibition, % at 5.9 µM. 320,000 compounds, 0.53% hits;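 active = inhibition above the campaign mean of all compounds plus 3 SD, cut at about 26% in these data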;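 also: competitive labeling of PME-1 active site by serine hydrolase directed probe; 0% = PME-1 with DMSO and 100% = wells lacking PME-1 enzyme; inhibitors block probe labeling so polarization falls and inhibition rises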
LYPLA2 conf – LYPLA2 inhibitors, retest, confirmation, counter-screen for PME1 inhibitor project, biochemical, fluorescence polarization, FP-Rh probe ABPP | shares compounds with LYPLA2 inh | recombinant LYPLA2 | inhibition, % at 5.9 µM | 1,100 compounds, 72% hits | AID 2232, 2010;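 active = mean inhibition across replicates above the hit cutoff set in the primary screen, cut at about 26% in these data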;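 also: blocked labeling of the enzyme by serine hydrolase FP-Rh probe lowers polarization; 0% = enzyme with DMSO and 100% = wells lacking LYPLA2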
LYPLA2 ABPP – LYPLA2 inhibitors in proteome, late-stage follow-up, gel-based competitive ABPP, fluorescence, assay provider; inhibition, % at 20 µM; AID 652029, 2013; rhLYPLA2 in mouse brain proteome, gel ABPP FP-Rh; 150 compounds, 30% hits; shares compounds with LYPLA2 inh;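 active = inhibition of LYPLA2 enzyme probe labeling above about 50%, limit read from the data; inactive = inhibition below that limit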;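 also: loss of FP-Rh probe labeling of the LYPLA2 gel band measured as band density; 0% = DMSO only control band and 100% = blank gel background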
Active calls of the source: *; nt = not tested or not shown. A selection: hits, their analogues and other compounds. The true share with any hit is near 0.99%.

SMILES	LYPLA1 counter	RBBP9 inhibitor	Fam108B counter	LYPLA2 inh	PME-1 primary	LYPLA2 conf	others
CCCCN1CC(=O)N2Cc3[nH]c4ccccc4c3C[C@H]2C1=O	2.3	nt	1.2	38.9*	-0.1	27.2*
O=C(Nc1nc(-c2cccc([N+](=O)[O-])c2)cs1)c1cccc([N+](=O)[O-])c1C(=O)O	1.4	-4.4	0.5	2.5	3.6	nt
CCN(CC)S(=O)(=O)c1ccc(N2CCOCC2)c(NC(=O)COc2ccc(C#N)cc2)c1	3.5	-3.0	-4.0	77.1*	10.6	78.5*	LYPLA2 ABPP=64.0*
CCc1nnc(NS(=O)(=O)c2ccc(NC(=S)NC(=O)/C=C/c3ccc([N+](=O)[O-])cc3)cc2)s1	1.0	-6.2	-2.5	67.0*	-4.5	77.3*	LYPLA2 ABPP=37.0
O=C(CN1C(=O)NC2(CCCC2)C1=O)Nc1cc(Cl)ccc1N1CCOCC1	-1.3	nt	1.1	-3.3	2.6	nt
COc1cccc(CC2(CO)CCN(Cc3ccc4cccc(F)c4n3)CC2)c1	-1.6	-3.1	5.9	-0.6	-13.9	nt
O=C(CCCN1C(=O)c2cccc3cccc(c23)C1=O)N1CCN(c2ccccc2O)CC1	7.6	-4.0	9.6	48.6*	4.2	48.7*
COc1ccc(N2CCN(C(=O)CN(C)S(=O)(=O)c3ccc4c(c3)c(=O)n(C)c(=O)n4C)CC2)cc1	6.4	-2.7	4.5	60.9*	2.9	50.6*	LYPLA2 ABPP=14.0
COc1cc(C=NNC(=O)C(NC(=O)c2ccccc2)c2n[nH]c(=O)c3ccccc23)ccc1OCC(N)=O (stereo not drawn)	nt	nt	nt	nt	nt	nt	LYPLA2 ABPP=61.0*
O=C(CCCN1CCC(O)(c2cccc(C(F)(F)F)c2)CC1)c1ccc(F)cc1	0.1	nt	-2.9	71.8*	0.8	68.3*
COc1ccc(Oc2ccc(N/C=C3/CCCC3=O)cc2)cc1	3.2	-2.8	4.0	40.5*	4.3	36.3*
Cc1nnc(SCC(=O)c2ccc([N+](=O)[O-])cc2)s1	2.6	-3.5	11.2	11.2	0.3	nt
CCCOc1ccc(-c2c(=O)n(O)c3ccccc3[n+]2[O-])cc1	8.0	nt	-1.1	50.4*	-8.0	19.6
C=CCNc1nc(C)c(CNc2c(C)cc(C)cc2C)nc1C#N	-0.4	nt	1.2	-1.2	-2.6	nt
C/C(=N\OCC(=O)OCC(=O)N(Cc1ccccc1)C(C)(C)C)c1ccc2c(c1)OCO2	-3.2	nt	3.5	-1.9	-7.2	nt
Cc1csc(N/N=C/c2ccc(O)c([N+](=O)[O-])c2)n1	4.4	-0.4	16.6	5.0	-0.8	nt
COC(=O)c1ccc(NC(=O)C(=O)N2CCN(C(=S)Nc3ccc(C)cc3)CC2)cc1	0.4	-14.8	5.2	48.0*	0.9	54.5*
COc1cc(OC)nc(Oc2ccccc2C(=O)Oc2cccc(C)c2)n1	-2.5	-2.2	3.1	3.4	-1.7	nt
O=C1CC(c2ccc(OCCCCCOc3ccc(C4CC(=O)NC4=O)cc3)cc2)C(=O)N1 (stereo not drawn)	4.2	-3.3	-1.6	39.9*	-4.3	52.7*	LYPLA2 ABPP=32.0
COc1ccc(/C=C/c2ccc3c(Br)ccc(O)c3n2)cc1	-1.9	nt	0.5	-3.6	12.2	nt
O=C(CCCN1C(=O)c2cccc3cccc(c23)C1=O)N1CCN(c2ccccc2)CC1	5.8	-4.0	-6.8	36.7*	-2.2	40.1*
c1ccc(-c2ccc(C(c3ccccc3)n3ccnc3)cc2)cc1 (stereo not drawn)	-3.9	1.8	2.3	27.4*	-5.0	23.1
NS(=O)(=O)c1ccc(NC(=O)CN2C(=O)C3C4C=CC(C4)C3C2=O)cc1 (stereo not drawn)	0.3	2.1	-2.1	-3.4	-6.5	nt
Cc1ccc(C)c(NC(=O)CC2Oc3ccccc3NC2=O)c1 (stereo not drawn)	1.3	nt	4.5	-1.6	-3.2	nt
O=[N+]([O-])c1ccc(C(O)CN2CCN(C/C=C/c3ccccc3)CC2)cc1 (stereo not drawn)	7.6	nt	-5.3	62.2*	3.7	54.1*	LYPLA2 ABPP=36.0
SMILES	LYPLA1 counter	RBBP9 inhibitor	Fam108B counter	LYPLA2 inh	PME-1 primary	LYPLA2 conf	others
COc1cc(/C=C2\C(=O)N(c3ccccc3)N=C2C)ccc1Oc1ccc([N+](=O)[O-])cc1[N+](=O)[O-]	0.3	-7.0	9.5	30.7*	9.8	17.8
Cc1ccc(C(=O)N2CCN(C)CC2)cc1S(=O)(=O)N1CCCCCC1	1.4	nt	-1.9	27.2*	17.6	-4.2
CCc1ccc(-c2nc(CS(=O)CC(=O)NCc3ccco3)c(C)o2)cc1 (stereo not drawn)	-2.9	nt	-4.4	1.7	-2.0	nt
COC(=O)[C@@H](NC(=O)O[C@@H]1C(=O)c2ccc(OC)cc2O[C@H]1c1cccc(C(F)(F)F)c1)C(C)C	-3.5	-11.8	-12.0	-2.0	0.8	nt
COc1cc(/C=C2\SC(=S)N(NC(=O)c3ccccc3O)C2=O)ccc1O	-103.0	nt	-170.9	-207.2	-210.6	nt
Cc1cccc(NS(=O)(=O)c2ccc(OCC(=O)N3CCCC3)cc2)c1	-2.3	nt	-1.9	1.5	5.8	nt
CC(=O)c1ccc(N2CCN(C(=O)c3ccc(OCc4c(C)noc4C)cc3)CC2)cc1	-3.9	3.4	-4.7	36.6*	-6.9	28.4*
N#Cc1ccc(OCC(=O)NNC(=S)NC2CCCCC2)cc1	3.4	nt	nt	6.1	0.7	nt
CC1=NN(c2ccccc2)C(=O)/C1=C\c1ccc(Oc2ccc([N+](=O)[O-])cc2[N+](=O)[O-])cc1	12.0	-14.7	6.3	40.7*	9.1	30.9*
COc1cccc(-c2ccc(NC(=O)C3CCCN(Cc4cnc(N(C)C)s4)C3)cc2)c1 (stereo not drawn)	-2.2	nt	-0.5	27.8*	-3.1	-1.2
NS(=O)(=O)c1ccc(Nc2nc(-c3cccc([N+](=O)[O-])c3)cs2)cc1	1.1	1.8	5.5	3.2	0.7	nt
O=C(CCCN1CCC(O)(c2ccc(Br)cc2)CC1)c1ccc(F)cc1	1.8	nt	6.5	18.2	9.4	nt
N#C/C(=C\N1CCN(Cc2ccc3c(c2)OCO3)CC1)c1nc2ccccc2s1	11.2	-1.8	-6.6	49.7*	-10.4	52.5*	LYPLA2 ABPP=40.0
COc1cc(C(=O)Nc2ccc(N3CCN(C(=O)c4ccc(C)cc4)CC3)cc2)cc(OC)c1OC	7.9	nt	-1.3	37.9*	2.5	50.0*	LYPLA2 ABPP=35.0
